Measured values published in ChEMBL document CHEMBL4689842, “EUbOPEN Chemogenomics Library wave 1” (2021).

Tested on: HEK-293T
Assay: Multiplex assay against HEK293T;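 on Population Tubulin-Different-Phenotype (%): share of the cells with healthy nuclei that show this phenotype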
Type: toxicity, cell-based
Settings: human
In short: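 Per cents of healthy-nucleus cells form the tubulin, mitochondrial-mass and membrane-permeability phenotype values. Live cells were stained at seeding with Hoechst33342, BioTracker Green Microtubule Cytoskeleton Dye, MitoTracker Red and Annexin V Alexa Fluor 680. After compound addition they were imaged on a CQ1 microscope at 37°C and 5% CO2, and CellPathfinder machine-learning gating split them into Hoechst high-intensity objects or normal cells, normal cells into healthy, pyknosed or fragmented nuclei, and pyknosed cells into mitotic or apoptotic.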

[1] = 12 h, 1 µM, compound concentration 1 uM, replicate 1
[2] = 12 h, 1 µM, compound concentration 1 uM, replicate 2
[3] = 12 h, 10 µM, compound concentration 10 uM, replicate 1
[4] = 12 h, 10 µM, compound concentration 10 uM, replicate 2
[5] = 24 h, 1 µM, compound concentration 1 uM, replicate 1
[6] = 24 h, 1 µM, compound concentration 1 uM, replicate 2
[7] = 24 h, 10 µM, compound concentration 10 uM, replicate 1
[8] = 24 h, 10 µM, compound concentration 10 uM, replicate 2
[9] = 48 h, 1 µM, compound concentration 1 uM, replicate 1
[10] = 48 h, 1 µM, compound concentration 1 uM, replicate 2
[11] = 48 h, 10 µM, compound concentration 10 uM, replicate 1
[12] = 48 h, 10 µM, compound concentration 10 uM, replicate 2

CC(C)c1cc(Nc2nc(N3CCC[C@H](N)C3)ncc2C(N)=O)cc(C(C)C)n1
Population Apoptotic (%) [1]: 61% | Population Fragmented Nuclei (%) [1]: 9% | Population Healthy Nuclei (%) [1]: 30% | Population Hoechst High Intensity Objects (%) [1]: 11% | Population Membrane Permeable-Phenotype (%) [1]: 9% | Population Mitochondria Different-Phenotype (%) [1]: 95% | Population Mitotic Cells (%) [1]: 38% | Population Normal (%) [1]: 88% | Population Pyknosed Nuclei (%) [1]: 60% | Population Tubulin-Different-Phenotype (%) [1]: 100% | Total Cell Count [1]: 225 | Population Apoptotic (%) [2]: 52% | Population Fragmented Nuclei (%) [2]: 5% | Population Healthy Nuclei (%) [2]: 26% | Population Hoechst High Intensity Objects (%) [2]: 7% | Population Membrane Permeable-Phenotype (%) [2]: 8% | Population Mitochondria Different-Phenotype (%) [2]: 91% | Population Mitotic Cells (%) [2]: 47% | Population Normal (%) [2]: 92% | Population Pyknosed Nuclei (%) [2]: 68% | Population Tubulin-Different-Phenotype (%) [2]: 97% | Total Cell Count [2]: 140 | Population Apoptotic (%) [3]: 88% | Population Healthy Nuclei (%) [3]: 6% | Population Hoechst High Intensity Objects (%) [3]: 18% | Population Membrane Permeable-Phenotype (%) [3]: 0% | Population Mitochondria Different-Phenotype (%) [3]: 93% | Population Mitotic Cells (%) [3]: 11% | Population Normal (%) [3]: 81% | Population Pyknosed Nuclei (%) [3]: 86% | Population Tubulin-Different-Phenotype (%) [3]: 43% | Total Cell Count [3]: 313 | Population Apoptotic (%) [4]: 64% | Population Fragmented Nuclei (%) [4]: 7% | Population Healthy Nuclei (%) [4]: 5% | Population Hoechst High Intensity Objects (%) [4]: 5% | Population Membrane Permeable-Phenotype (%) [4]: 10% | Population Mitochondria Different-Phenotype (%) [4]: 90% | Population Mitotic Cells (%) [4]: 35% | Population Normal (%) [4]: 94% | Population Pyknosed Nuclei (%) [4]: 87% | Population Tubulin-Different-Phenotype (%) [4]: 40% | Total Cell Count [4]: 206 | Population Apoptotic (%) [5]: 65% | Population Fragmented Nuclei (%) [5]: 8% | Population Healthy Nuclei (%) [5]: 28% | Population Hoechst High Intensity Objects (%) [5]: 14% | Population Membrane Permeable-Phenotype (%) [5]: 5% | Population Mitochondria Different-Phenotype (%) [5]: 94% | Population Mitotic Cells (%) [5]: 34% | Population Normal (%) [5]: 85% | Population Pyknosed Nuclei (%) [5]: 63% | Population Tubulin-Different-Phenotype (%) [5]: 91% | Total Cell Count [5]: 234 | Population Apoptotic (%) [6]: 62% | Population Fragmented Nuclei (%) [6]: 9% | Population Healthy Nuclei (%) [6]: 40% | Population Hoechst High Intensity Objects (%) [6]: 5% | Population Membrane Permeable-Phenotype (%) [6]: 9% | Population Mitochondria Different-Phenotype (%) [6]: 89% | Population Mitotic Cells (%) [6]: 37% | Population Normal (%) [6]: 94% | Population Pyknosed Nuclei (%) [6]: 49% | Population Tubulin-Different-Phenotype (%) [6]: 96% | Total Cell Count [6]: 170 | Population Apoptotic (%) [7]: 90% | Population Fragmented Nuclei (%) [7]: 14% | Population Healthy Nuclei (%) [7]: 2% | Population Hoechst High Intensity Objects (%) [7]: 22% | Population Membrane Permeable-Phenotype (%) [7]: 0% | Population Mitochondria Different-Phenotype (%) [7]: 100% | Population Mitotic Cells (%) [7]: 9% | Population Normal (%) [7]: 77% | Population Pyknosed Nuclei (%) [7]: 82% | Population Tubulin-Different-Phenotype (%) [7]: 28% | Total Cell Count [7]: 321 | Population Apoptotic (%) [8]: 89% | Population Fragmented Nuclei (%) [8]: 11% | Population Healthy Nuclei (%) [8]: 15% | Population Hoechst High Intensity Objects (%) [8]: 8% | Population Membrane Permeable-Phenotype (%) [8]: 10% | Population Mitochondria Different-Phenotype (%) [8]: 40% | Population Mitotic Cells (%) [8]: 10% | Population Normal (%) [8]: 91% | Population Pyknosed Nuclei (%) [8]: 72% | Population Tubulin-Different-Phenotype (%) [8]: 70% | Total Cell Count [8]: 206 | Population Apoptotic (%) [9]: 72% | Population Fragmented Nuclei (%) [9]: 13% | Population Healthy Nuclei (%) [9]: 39% | Population Hoechst High Intensity Objects (%) [9]: 15% | Population Membrane Permeable-Phenotype (%) [9]: 2% | Population Mitochondria Different-Phenotype (%) [9]: 85% | Population Mitotic Cells (%) [9]: 27% | Population Normal (%) [9]: 84% | Population Pyknosed Nuclei (%) [9]: 46% | Population Tubulin-Different-Phenotype (%) [9]: 95% | Total Cell Count [9]: 246 | Population Apoptotic (%) [10]: 66% | Population Fragmented Nuclei (%) [10]: 7% | Population Healthy Nuclei (%) [10]: 55% | Population Hoechst High Intensity Objects (%) [10]: 7% | Population Membrane Permeable-Phenotype (%) [10]: 3% | Population Mitochondria Different-Phenotype (%) [10]: 81% | Population Mitotic Cells (%) [10]: 33% | Population Normal (%) [10]: 92% | Population Pyknosed Nuclei (%) [10]: 36% | Population Tubulin-Different-Phenotype (%) [10]: 96% | Total Cell Count [10]: 213 | Population Apoptotic (%) [11]: 71% | Population Fragmented Nuclei (%) [11]: 22% | Population Healthy Nuclei (%) [11]: 2% | Population Hoechst High Intensity Objects (%) [11]: 17% | Population Membrane Permeable-Phenotype (%) [11]: 0% | Population Mitochondria Different-Phenotype (%) [11]: 100% | Population Mitotic Cells (%) [11]: 28% | Population Normal (%) [11]: 82% | Population Pyknosed Nuclei (%) [11]: 74% | Population Tubulin-Different-Phenotype (%) [11]: 57% | Total Cell Count [11]: 341 | Population Apoptotic (%) [12]: 92% | Population Fragmented Nuclei (%) [12]: 23% | Population Healthy Nuclei (%) [12]: 26% | Population Hoechst High Intensity Objects (%) [12]: 7% | Population Membrane Permeable-Phenotype (%) [12]: 13% | Population Mitochondria Different-Phenotype (%) [12]: 64% | Population Mitotic Cells (%) [12]: 7% | Population Normal (%) [12]: 92% | Population Pyknosed Nuclei (%) [12]: 50% | Population Tubulin-Different-Phenotype (%) [12]: 91% | Total Cell Count [12]: 182 | Population Apoptotic (%) (replicate 1): 30% | Population Fragmented Nuclei (%) (replicate 1): 5% | Population Healthy Nuclei (%) (replicate 1): 23% | Population Hoechst High Intensity Objects (%) (replicate 1): 12% | Population Membrane Permeable-Phenotype (%) (replicate 1): 0% | Population Mitochondria Different-Phenotype (%) (replicate 1): 74% | Population Mitotic Cells (%) (replicate 1): 69% | Population Normal (%) (replicate 1): 87% | Population Pyknosed Nuclei (%) (replicate 1): 71% | Population Tubulin-Different-Phenotype (%) (replicate 1): 3%
